The results in this text go back to ChEMBL document CHEMBL2424614, “A novel p-terphenyl derivative inducing cell-cycle arrest and apoptosis in MDA-MB-435 cells through topoisomerase inhibition” (Eur J Med Chem, 2013).

Structures are written as SMILES. Calls of active or inactive are those of the source. The rule behind the calls is not given here.

In assay [1] the test system is MDA-MB-435. Briefly: Cell cycle arrest in human MDA-MB-435 cells assessed as accumulation at G1 phase at 0.5 uM after 24 hrs by propidium iodide staining-based flow cytometry (reference value: 28.06%). The format is functional. A general note: In flow cytometry, cells or beads pass a laser one at a time.
Assay [2] concerns MDA-MB-435. The assay is described as follows: Cell cycle arrest in human MDA-MB-435 cells assessed as accumulation at G1 phase at 0.25 uM after 24 hrs by propidium iodide staining-based flow cytometry (reference value: 28.06%). The format is functional.
Assay [3] deals with MDA-MB-435. The assay is described as follows: Cytotoxicity against human MDA-MB-435 cells assessed as growth inhibition after 72 hrs by MTT assay. The format is functional, cell-based. The following applies: MDA-MB-435, 72 h. The gist of the method:
(§1)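 MTT assay: cells treated in triplicate with a range of concentrations for 72 h at 37 °C, 5% CO2. Medium replaced, MTT (5 mg/mL) added for 4 h, then SDS/isobutanol/HCl solubiliser overnight. Absorbance read at 590 nm. Inhibition calculated against control and blank wells; IC50 is concentration giving 50% growth inhibition; three independent experiments.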

In assay [4] the test system is MDA-MB-435. The assay is described as follows: Cell cycle arrest in human MDA-MB-435 cells assessed as accumulation at sub-G1 phase at 0.5 uM after 24 hrs by propidium iodide staining-based flow cytometry (reference value: 0.79%). The format is functional.
Assay [5] concerns MDA-MB-435. Briefly: Induction of apoptosis in human MDA-MB-435 cells assessed as early apoptotic cells at 2 uM after 24 hrs by annexin-V FITC/propidium iodide staining-based flow cytometry (reference value: 0.61 +/- 0.24%). The assay is classed as functional. The gist of the method:
(§2)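 MDA-MB-435 cells treated 24 h, stained with annexin V-FITC/PI per kit instructions, analysed by flow cytometry. Quadrant statistics: lower right taken as apoptotic, upper right as necrotic or post-apoptotic necrotic. Representative of three similar experiments.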

For assay [6], the system named is MDA-MB-435. Briefly: Cell cycle arrest in human MDA-MB-435 cells assessed as increase in CDC2 expression at 0.25 to 1 uM after 12 to 24 hrs by Western blotting analysis. The format is functional, cell-based. The gist of the method: (§3)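 Treated MDA-MB-435 cells lysed in ice-cold Tris-HCl pH 7.4 buffer with Triton, phosphatase and protease inhibitors. Lysates clarified, boiled in SDS loading buffer, run on 8-12% SDS-PAGE and blotted. Membranes blocked in 5% skim milk, probed with primary antibodies, then peroxidase secondaries with ECL detection. β-actin as loading control.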
Background: Immunoblotting shows a protein as a band on a membrane.

Assay [7] has as its system MDA-MB-435. Briefly: Cell cycle arrest in human MDA-MB-435 cells assessed as accumulation at G2/M phase at 0.5 uM after 24 hrs by propidium iodide staining-based flow cytometry (reference value: 14.05%). The assay is classed as functional.
The target of assay [8] is DNA topoisomerase 2-alpha (Homo sapiens) (UniProt P11388). The assay is described as follows: Induction of recombinant human DNA topoisomerase 2-alpha poisoning activity using pBR322 as substrate assessed as appearance of linear DNA at 100 uM after 30 mins by Agarose gel electrophoresis. The gist of the method: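 Same format as the Topo IIα inhibition assay: 0.5 µg supercoiled pBR322 with 1 unit recombinant human Topo IIα. Incubated 37 °C for 30 min, stopped with 10% SDS, then proteinase K (50 µg/mL) for 20 min. Run on 1% agarose gel containing ethidium bromide, 5 V/cm, 2 h, TAE. Linear and nicked open circular DNA positions scored. At least duplicate.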
Sequence of DNA topoisomerase 2-alpha (Homo sapiens) (P11388 whole entry): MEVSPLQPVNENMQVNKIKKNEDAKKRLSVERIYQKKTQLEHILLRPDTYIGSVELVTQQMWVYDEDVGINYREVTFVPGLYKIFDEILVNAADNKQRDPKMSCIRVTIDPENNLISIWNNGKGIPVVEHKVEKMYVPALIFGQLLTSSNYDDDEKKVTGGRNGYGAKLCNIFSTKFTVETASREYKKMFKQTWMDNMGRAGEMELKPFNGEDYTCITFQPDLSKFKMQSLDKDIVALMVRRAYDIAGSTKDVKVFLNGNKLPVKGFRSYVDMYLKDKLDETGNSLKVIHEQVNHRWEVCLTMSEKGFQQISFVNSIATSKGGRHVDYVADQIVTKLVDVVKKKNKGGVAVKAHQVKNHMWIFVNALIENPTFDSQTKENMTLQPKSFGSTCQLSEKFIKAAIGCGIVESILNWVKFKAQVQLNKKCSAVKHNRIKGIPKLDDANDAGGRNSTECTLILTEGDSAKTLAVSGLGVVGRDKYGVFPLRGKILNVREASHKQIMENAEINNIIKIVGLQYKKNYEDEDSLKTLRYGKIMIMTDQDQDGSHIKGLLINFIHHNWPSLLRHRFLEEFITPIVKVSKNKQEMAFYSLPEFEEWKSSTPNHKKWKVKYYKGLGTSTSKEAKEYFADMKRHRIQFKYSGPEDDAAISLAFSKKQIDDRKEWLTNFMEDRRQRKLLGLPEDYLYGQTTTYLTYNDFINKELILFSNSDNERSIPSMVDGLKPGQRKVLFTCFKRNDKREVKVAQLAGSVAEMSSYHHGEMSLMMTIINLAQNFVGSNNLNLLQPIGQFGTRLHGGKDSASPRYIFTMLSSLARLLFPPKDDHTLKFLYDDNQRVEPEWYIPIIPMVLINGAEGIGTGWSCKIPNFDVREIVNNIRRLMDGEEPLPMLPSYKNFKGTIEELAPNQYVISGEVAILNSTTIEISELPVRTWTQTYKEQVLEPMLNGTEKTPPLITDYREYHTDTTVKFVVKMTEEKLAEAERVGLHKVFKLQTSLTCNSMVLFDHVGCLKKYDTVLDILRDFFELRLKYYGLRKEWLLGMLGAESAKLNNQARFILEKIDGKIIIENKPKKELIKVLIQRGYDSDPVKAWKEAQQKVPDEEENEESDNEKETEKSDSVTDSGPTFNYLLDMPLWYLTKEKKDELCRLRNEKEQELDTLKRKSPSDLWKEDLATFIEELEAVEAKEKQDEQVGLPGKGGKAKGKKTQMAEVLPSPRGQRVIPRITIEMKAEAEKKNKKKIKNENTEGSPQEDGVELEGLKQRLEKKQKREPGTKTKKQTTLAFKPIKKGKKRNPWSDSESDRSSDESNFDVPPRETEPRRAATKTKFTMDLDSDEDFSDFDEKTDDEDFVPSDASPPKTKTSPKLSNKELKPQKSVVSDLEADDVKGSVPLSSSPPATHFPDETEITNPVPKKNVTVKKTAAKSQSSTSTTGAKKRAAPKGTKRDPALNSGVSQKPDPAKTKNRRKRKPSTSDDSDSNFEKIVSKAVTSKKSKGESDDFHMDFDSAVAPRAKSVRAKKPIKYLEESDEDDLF

Assay [9] has as its system MDA-MB-435. The assay is described as follows: Cell cycle arrest in human MDA-MB-435 cells assessed as accumulation at G2/M phase at 0.25 uM after 24 hrs by propidium iodide staining-based flow cytometry (reference value: 14.05%). The format is functional.
For assay [10], the system named is MDA-MB-435. Briefly: Cell cycle arrest in human MDA-MB-435 cells assessed as accumulation at G1 phase at 1 uM after 24 hrs by propidium iodide staining-based flow cytometry (reference value: 28.06%). The assay is classed as functional.
For assay [11], the species on record is Bos taurus. Briefly: Inhibition of calf thymus DNA topoisomerase 1-mediated relaxation of supercoiled pBR322 DNA at 10 to 100 uM after 30 mins by Agarose gel electrophoresis. The gist of the method: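 Relaxation assay with 0.5 µg supercoiled pBR322 and 1 unit calf thymus Topo I, 20 µL. Buffer: 10 mM Tris–HCl pH 7.9, 150 mM NaCl, 0.1% BSA, 1 mM spermidine, 5% glycerol. Incubated 37 °C for 30 min; stopped with sarcosyl stop solution. 1% agarose gel, 5 V/cm, 2 h, TAE; ethidium bromide stain (0.5 µg/mL), UV. DMSO stocks. At least duplicate.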

Assay [12] concerns MDA-MB-435. The assay is described as follows: Cell cycle arrest in human MDA-MB-435 cells assessed as accumulation at sub-G1 phase at 0.25 uM after 24 hrs by propidium iodide staining-based flow cytometry (reference value: 0.79%). The format is functional.
Assay [13] addresses DNA topoisomerase 2-alpha (Homo sapiens) (UniProt P11388). Briefly: Inhibition of recombinant human DNA topoisomerase 2-alpha-mediated relaxation of supercoiled pBR322 DNA at 10 to 100 uM after 30 mins by Agarose gel electrophoresis. The gist of the method: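 Relaxation assay with 0.5 µg supercoiled pBR322 and 1 unit recombinant human Topo IIα, 20 µL. Incubated 30 min at 30 °C; stopped with 7 mM EDTA. 1% agarose gel, 5 V/cm, 2 h, TAE; ethidium bromide stain, UV. DMSO stocks. At least duplicate.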

For assay [14], the system named is MDA-MB-435. Briefly: Induction of apoptosis in human MDA-MB-435 cells assessed as dead cells at 2 uM after 24 hrs by annexin-V FITC/propidium iodide staining-based flow cytometry (reference value: 0.61 +/- 0.24%). The assay is classed as functional.
In assay [15] the test system is MDA-MB-435. The assay is described as follows: Cell cycle arrest in human MDA-MB-435 cells assessed as accumulation at S phase at 0.25 uM after 24 hrs by propidium iodide staining-based flow cytometry (reference value: 57.11%). The format is functional.
In assay [16] the test system is MDA-MB-435. Briefly: Induction of apoptosis in human MDA-MB-435 cells assessed as viable cells at 2 uM after 24 hrs by annexin-V FITC/propidium iodide staining-based flow cytometry (reference value: 98.62 +/- 0.25%). The assay is classed as functional. Conditions: MDA-MB-435, 24 h, read-out: Activity. The gist of the method:
as §2

The test system of assay [17] is MDA-MB-435. Briefly: Induction of apoptosis in human MDA-MB-435 cells assessed as nuclear fragmentation at 0.25 to 1 uM by DAPI staining-based fluorscence microscopy. The assay is classed as functional, cell-based. The gist of the method:
(§4)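 Treated MDA-MB-435 cells washed in ice-cold PBS, fixed 20 min in 4% paraformaldehyde, stained 30 min at 37 °C with DAPI (50 µg/mL) containing 100 µg/mL RNase A. After PBS washes, examined by fluorescence microscopy (excitation 340 nm, emission 488 nm).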

Assay [18] concerns LNCaP. The assay is described as follows: Cytotoxicity against human LNCAP cells assessed as growth inhibition after 72 hrs by MTT assay. The format is functional, cell-based. The gist of the method:
as §1

In assay [19] the test system is MDA-MB-435. The assay is described as follows: Cell cycle arrest in human MDA-MB-435 cells assessed as accumulation at S phase at 1 uM after 24 hrs by propidium iodide staining-based flow cytometry (reference value: 57.11%). The assay is classed as functional.
The subject of assay [20] is MDA-MB-435. Briefly: Induction of apoptosis in human MDA-MB-435 cells assessed as PARP cleavage after 12 to 24 hrs by Western blotting analysis. The format is functional, cell-based. The gist of the method:
as §3

Assay [21] has as its system MDA-MB-435. The assay is described as follows: Induction of apoptosis in human MDA-MB-435 cells assessed as morphological changes at 0.25 to 1 uM by DAPI staining-based fluorescence microscopy. The format is functional, cell-based. The gist of the method: as §4
Assay [22] concerns MDA-MB-435. The assay is described as follows: Induction of apoptosis in human MDA-MB-435 cells assessed as chromatin condensation at 0.25 to 1 uM by DAPI staining-based fluorscence microscopy. The format is functional, cell-based. The gist of the method:
as §4

For assay [23], the system named is MDA-MB-435. Briefly: Induction of apoptosis in human MDA-MB-435 cells assessed as downregulation of Bcl-2 protein expression at 0.25 to 1 uM after 12 hrs by Western blotting analysis. The format is functional, cell-based. The gist of the method:
as §3

`Oc1ccc(-c2ccc(-c3ccc(O)c(O)c3)cc2)cc1`: the Activity in assay [1] amounted to 30.68%; in [2], 34.91%; in assay [4], 4.53%; in [5] it was 12.87%; in assay [7], 38.41%; in [9], 16.24%. For the same compound, the Activity was 22.42% in [10]; 1.04% in [12]; 1.7% in assay [14]; 47.81% in assay [15]; 12.58% in assay [19]; “Dose-dependent effect” in [20]. The 50% inhibitory concentration (IC50) in assay [3] was less than 1000 nM. Also, the result in assay [6], in [17], in [21], in assay [22] and in assay [23] was Active. In addition, in assay [8], the result was inactive. Further, the inhibition entry in [11] and in assay [13] was “Active” each time. In [16], the viability at 2 µM was 71.8%. For the same compound, in assay [18], the “growth inhibition (GI)” value was “Active”.

The IC50 is the midpoint of a concentration-inhibition curve.
